From ChEMBL document CHEMBL1143259, “Synthesis and antiplasmodial activity of new 4-aryl-2-trichloromethylquinazolines” (Bioorg Med Chem Lett, 2008)

Key:
Plasmodium falciparum [1] = test: Antiplasmodial activity against chloroquinone-resistant Plasmodium falciparum W2; assay type: functional, organism-based
Plasmodium falciparum [2] = test: Antiplasmodial activity against chloroquinone-sensitive Plasmodium falciparum 3D7; assay type: functional, organism-based
HepG2 = test: Cytotoxicity against human HepG2 cells by MTT assay; assay type: cell-based
Procedure, shortened: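 HepG2 cells were seeded at 5 × 10³ cells/well in RPMI and pre-incubated for 24 h. Compound was added at various concentrations and incubated for 72 h. MTT (5 mg/mL in PBS) was then added in serum-free medium for 2 h at 37 °C in 6% CO₂. Formazan was dissolved in DMSO and A570 read against a 630 nm reference. Viability was expressed as % of untreated control, and the 50% cytotoxic concentration taken from the dose–response curve. Values are the mean of three independent experiments.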

[3] = (§1) Cytotoxicity against human THP1 cells by MTT assay; assay type: cell-based, THP-1; conditions: human, THP-1 cells; read-out: LC50 (the source's name)
Procedure, shortened: (§2)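 Cells seeded at 5 × 10³/well in RPMI and pre-incubated 24 h, then exposed to a range of compound concentrations for 72 h. MTT was added in serum-free medium for 2 h at 37 °C, and the formazan was dissolved in DMSO. Absorbance was read at 570 nm against a 630 nm reference. Viability was taken as % of untreated control, and IC50 came from the dose–response curve (mean of three independent experiments).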

THP-1 = test: as §1; assay type: cell-based; conditions: Homo sapiens, THP-1; procedure, shortened: as §2
[4] = Selectivity index, ratio of IC50 for human HepG2 cells to IC50 for Plasmodium falciparum W2; assay type: functional
Procedure, shortened: (§3)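 SI = human-cell IC50 divided by P. falciparum W2 IC50. Each IC50 is the mean of three independent experiments.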

[5] = Selectivity index, ratio of IC50 for human THP1 cells to IC50 for Plasmodium falciparum W2; assay type: functional, THP-1; procedure, shortened: as §3

| SMILES | IC50 (Plasmodium falciparum [1]) [µM] | IC50 (Plasmodium falciparum [2]) [µM] | IC50 (HepG2) [µM] | CC50 [3] [µM] | IC50 (THP-1) [µM] | Ratio IC50 [4] | Ratio IC50 [5] |
| --- | --- | --- | --- | --- | --- | --- | --- |
| ClC(Cl)(Cl)c1nc(-c2ccc3ccccc3c2)c2ccccc2n1 | 8.1 | 23.3 | > 125 | > 500 | > 500 | >15.4 | >61.7 |
| ClC(Cl)(Cl)c1nc(-c2ccco2)c2ccccc2n1 | 20.2 | 30 | > 125 | > 500 | 61.6 | >6.2 | 3.1 |
| COc1ccc(-c2nc(C(Cl)(Cl)Cl)nc3ccccc23)cc1 | 10.9 | 25 | 125 | > 250 | 250 | 11.5 | 22.9 |
| FC(F)(F)c1cccc(-c2nc(C(Cl)(Cl)Cl)nc3ccccc23)c1 | 40.4 | 36.6 | > 125 | > 500 | 78.6 | >3.1 | 1.9 |
| COc1cc(-c2nc(C(Cl)(Cl)Cl)nc3ccccc23)cc(OC)c1OC | 28.9 | 23.3 | > 125 | > 250 | > 250 | >4.3 | >8.7 |
| Clc1nc(C(Cl)(Cl)Cl)nc2ccccc12 | 54.5 | 73.2 | > 125 | > 500 | > 500 | >2.3 | >9.2 |
| ClC(Cl)(Cl)c1nc(-c2ccccc2)c2ccccc2n1 | 8 | 20.4 | > 125 | > 500 | 125 | >15.6 | 15.6 |
| Cc1nc(-c2ccccc2)c2ccccc2n1 | 62.4 | > 125 | > 125 | > 500 | 125 | >2 | 2 |
| Fc1ccc(-c2nc(C(Cl)(Cl)Cl)nc3ccccc23)cc1 | 2.5 | 3 | > 125 | 500 | 125 | >50 | 50 |
| Cc1ccc(-c2nc(C(Cl)(Cl)Cl)nc3ccccc23)s1 | 8.7 | 24 | 25 | 125 | 50 | 2.9 | 5.7 |
| Clc1ccc(-c2nc(C(Cl)(Cl)Cl)nc3ccccc23)cc1 | 4.7 | 2.2 | > 125 | > 500 | 73.2 | >26.6 | 15.6 |
| C/N=C(\NC)c1nc(-c2ccccc2)c2ccccc2n1.Cl | > 100 | > 100 | > 125 | > 500 | > 500 | < 1.25 | 5 |
| CCN(CC)CCCC(C)Nc1ccnc2cc(Cl)ccc12 (centres undefined) [CHLOROQUINE] |  |  | 30 |  |  |  |  |
| COc1cccc2c1C(=O)c1c(O)c3c(c(O)c1C2=O)C[C@@](O)(C(=O)CO)C[C@@H]3O[C@H]1C[C@H](N)[C@H](O)[C@H](C)O1 [DOXORUBICIN] |  |  | 0.2 | 2.5 | 0.05 |  |  |
| C[C@H]1c2cccc(O)c2C(=O)C2=C(O)[C@]3(O)C(=O)C(C(N)=O)=C(O)[C@@H](N(C)C)[C@@H]3[C@@H](O)[C@@H]21 [DOXYCYCLINE] | 9 |  |  |  |  |  |  |
